Source: paper PMC5955861 (Oncogene, 2018)
Like-named read-outs stand apart in the source and are kept apart here.

Columns and labels:
MV-4-11B = assay: alamarBlue cell proliferation assay; format: cell-based, human; details: MV-4-11B cells
Procedure, shortened: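 Cell lines from ATCC or DSMZ were cultured per supplier's instructions and STR-authenticated. MV-4-11B is a clone of MV-4-11 carrying heterozygous TP53 c.742C>T (p.R248W). Cells were exposed to test compound in 96-well format, and viability was read after incubation with alamarBlue.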

[1] = tested on: p-Ser2 POL-II in MV-4-11B cells; assay: p-Ser2 POL-II custom MSD assay; format: cell-based; details: 5 µM LDC000067, 2 h
Procedure, shortened: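 MV-4-11B cells were treated for 2 h with single agents or their combination. Phospho-Ser2 RNA Pol II was quantified with a custom Meso Scale Discovery multi-array assay.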

THP-1 AML cells = assay: disseminated AML xenograft efficacy study; format: in vivo, CIEA-NOG mice; details: decitabine twice per week, 0.5 mg/kg i.p.

SMILES: Cc1sc2c(c1C)C(c1ccc(Cl)cc1)=N[C@@H](CC(=O)OC(C)(C)C)c1nnc(C)n1-2 [JQ1, reference compound]
- EC50 (MV-4-11B; read-out: anti-proliferative EC50, biologically equivalent concentrations): 200 nM

SMILES: COc1ccccc1-c1cc(Nc2cccc(CS(N)(=O)=O)c2)ncn1 [LDC000067, reference compound]
- EC50 (MV-4-11B): 5000 nM
- p-Ser2 POL-II levels [1]: ~ 64 % of control

SMILES: Nc1ncn([C@H]2C[C@H](O)[C@@H](CO)O2)c(=O)n1 [decitabine, reference compound]
- survival prolongation (THP-1 AML cells): 26 days
